Reference: ChEMBL document CHEMBL1139485, “Tricyclic pyrazoles. 3. Synthesis, biological evaluation, and molecular modeling of analogues of the cannabinoid antagonist 8-chloro-1-(2',4'-dichlorophenyl)-N-piperidin-1-yl-1,4,5,6-tetrahydrobenzo[6,7]cyclohepta[1,2-c]pyrazole-3-carboxamide” (J Med Chem, 2005)
Calls of active or inactive are those of the source. The calls are words filed in the database; no cut-off is given here.

Legend:
Cannabinoid receptor 1 = Cannabinoid receptor 1 (Mus musculus, UniProt P47746); test: Displacement of [3H]CP-55940 from CB1 receptor in CD1 mouse brain; format: tissue-based
Sequence of Cannabinoid receptor 1 (P47746 whole entry): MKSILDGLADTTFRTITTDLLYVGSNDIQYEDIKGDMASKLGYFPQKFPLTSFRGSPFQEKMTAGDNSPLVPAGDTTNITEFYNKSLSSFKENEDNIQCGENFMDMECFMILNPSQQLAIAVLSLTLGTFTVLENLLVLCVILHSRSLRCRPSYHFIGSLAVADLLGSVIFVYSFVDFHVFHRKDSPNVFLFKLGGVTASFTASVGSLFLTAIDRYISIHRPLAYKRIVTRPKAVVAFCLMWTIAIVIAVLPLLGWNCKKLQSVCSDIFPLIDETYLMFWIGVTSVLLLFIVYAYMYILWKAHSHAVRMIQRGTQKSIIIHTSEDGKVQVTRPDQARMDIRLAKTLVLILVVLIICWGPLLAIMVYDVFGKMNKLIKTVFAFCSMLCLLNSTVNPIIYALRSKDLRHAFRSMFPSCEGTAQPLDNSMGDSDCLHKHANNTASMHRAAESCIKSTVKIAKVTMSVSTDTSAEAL
Outline: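 Membranes from male CD-1 mouse brain (minus cerebellum) for CB1 or spleen for CB2, prepared in ice-cold TME buffer (50 mM Tris-HCl, 1 mM EDTA, 3.0 mM MgCl2, pH 7.4). 30–80 μg protein incubated with 0.5–1 nM [3H]CP-55,940, 1 h, 30 °C, with 5 mg/mL fatty-acid-free BSA. Nonspecific binding defined by 1 μM CP-55,940. Filtration, scintillation counting. IC50 from sigmoid fit converted to Ki. Triplicate, ≥5 experiments.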

[1] = biological target: Cannabinoid receptor (Mus musculus) (UniProt P47746+P47936); test: Selectivity for CB1 receptor over CB2 receptor in CD1 mouse; format: protein assay
Sequence of Cannabinoid receptor (Mus musculus) (P47746 whole entry, looked up): as the sequence (P47746 whole entry) above
Sequence of Cannabinoid receptor (Mus musculus) (P47936 whole entry, looked up): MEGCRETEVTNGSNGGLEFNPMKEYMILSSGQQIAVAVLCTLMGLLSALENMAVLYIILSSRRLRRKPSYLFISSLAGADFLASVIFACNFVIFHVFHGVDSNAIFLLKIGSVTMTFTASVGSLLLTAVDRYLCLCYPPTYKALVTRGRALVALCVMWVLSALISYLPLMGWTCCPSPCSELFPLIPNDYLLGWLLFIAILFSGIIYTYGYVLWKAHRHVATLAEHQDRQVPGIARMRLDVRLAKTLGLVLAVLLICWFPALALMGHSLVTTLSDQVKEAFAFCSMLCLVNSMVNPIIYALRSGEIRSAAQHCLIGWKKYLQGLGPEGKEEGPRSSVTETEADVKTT

Cannabinoid receptor 2 = Cannabinoid receptor 2 (Mus musculus, UniProt P47936); test: Displacement of [3H]CP-55940 from CB2 receptor in CD1 mouse spleen; format: tissue-based
Sequence of Cannabinoid receptor 2 (P47936 whole entry): as the sequence (P47936 whole entry, looked up) above
Outline: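 Membranes from male CD-1 mouse brain (minus cerebellum) for CB1 or spleen for CB2, prepared in ice-cold TME buffer (50 mM Tris-HCl, 1 mM EDTA, 3.0 mM MgCl2, pH 7.4). Filtration, scintillation counting. IC50 from sigmoid fit converted to Ki. Triplicate, ≥5 experiments.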

Mus musculus [2] = test: Effect on upper gastrointestinal motility in CD1 mouse at 0.1 mg/kg, ip; format: functional, organism-based; set-up: dose 0.1 mg/kg
Outline: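 Male CD-1 mice (20–35 g), n = 15–20 per group. Drug in saline with 0.1% Tween-80 (12.5 mL/kg) given ip 30 min before intragastric red carmine (6 wt %/v in 0.5% methylcellulose, 0.3 mL/mouse). Mice killed 20 min later. Distance reached by the marker head expressed as % of small intestine length (pylorus to ileocaecal junction). Mean ± SEM.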

Mus musculus [3] = test: Increase in upper gastrointestinal motility in CD1 mouse at 0.5 to 1 mg/kg, ip; format: functional; conditions: dose mg/kg 0.5-1; route intraperitoneal
Outline: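 Male CD-1 mice (20–35 g), n = 15–20 per group. Compound given ip in saline with 0.1% Tween-80, 30 min before intragastric red carmine marker (6% suspension in 0.5% methylcellulose, 0.3 mL/mouse). Killed 20 min later. Distance travelled by the marker head expressed as % of small-intestine length (pylorus to ileocaecal junction). Group mean ± SEM versus vehicle-treated mice, by ANOVA/Newman–Keuls.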

Mus musculus [4] = test: Reversal of 0.5 mg/kg WIN-55212-2-induced inhibitory effect on upper gastrointestinal motility in CD1 mouse at 0.1 mg/kg ip; format: functional, organism-based
Outline: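 Male CD-1 mice, n = 15–20 per group. Test drug 0.1 mg/kg ip given 10 min before WIN 55,212-2 (0.5 mg/kg ip), both in saline with 0.1% Tween-80. Intragastric carmine marker 20 min after agonist; mice killed 20 min later. Transit measured as % of small intestine length travelled by marker. ANOVA with Newman–Keuls test.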

Row | Ki (Cannabinoid receptor 1) | Ratio Ki [1] | Ki (Cannabinoid receptor 2) | Structure (SMILES) | Activity (Mus musculus [2]) | Activity (Mus musculus [3]) | Activity (Mus musculus [4])
1 | 31.2 nM (antagonist) | 0.86 | 26.8 nM (antagonist) | O=C(NN1CCCCC1)c1nn(-c2ccc(Cl)cc2Cl)c2c1CCCc1ccc(Cl)cc1-2 | – | – | –
2 | 0.004 nM (antagonist) | 11200 | 45 nM (antagonist) | O=C(NN1CCCC1)c1nn(-c2ccc(Cl)cc2Cl)c2c1CCCc1cc(Cl)ccc1-2 | – | – | –
3 | 5.74 nM (antagonist) | 11.3 | 65 nM (antagonist) | Cc1ccc(NC(=O)c2nn(-c3ccc(Cl)cc3Cl)c3c2CCCc2cc(Cl)ccc2-3)cc1 | – | – | –
4 | 2.5 nM (antagonist) | 31.6 | 79 nM (antagonist) | O=C(Nc1ccc(Cl)cc1)c1nn(-c2ccc(Cl)cc2Cl)c2c1CCCc1cc(Cl)ccc1-2 | – | – | –
5 | 0.008 nM (antagonist) | 4620 | 37 nM (antagonist) | O=C(NN1CCCCC1)c1nn(-c2ccc(Cl)cc2Cl)c2c1CCCc1cc(Br)ccc1-2 | – | – | –
6 | 0.00035 nM (antagonist) | 60000 | 21 nM (antagonist) | O=C(NN1CCCCC1)c1nn(-c2ccc(Cl)cc2Cl)c2c1CCCc1cc(Cl)ccc1-2 | – | – | –
7 | 4.35 nM (antagonist) | 0.33 | 1.45 nM (antagonist) | O=C(Nc1ccccc1)c1nn(-c2ccc(Cl)cc2Cl)c2c1CCCc1cc(Cl)ccc1-2 | – | – | –

The remaining lines, values behind:

Row | Structure (SMILES) | Ki (Cannabinoid receptor 1) | Ratio Ki [1] | Ki (Cannabinoid receptor 2) | Activity (Mus musculus [2]) | Activity (Mus musculus [3]) | Activity (Mus musculus [4])
8 | O=C(NN1CCCCC1)c1nn(-c2ccc(Cl)cc2Cl)c2c1CCCc1ccccc1-2 | 168 nM (antagonist) | 0.11 | 18.1 nM (antagonist) | – | – | –
9 | COc1ccc(NC(=O)c2nn(-c3ccc(Cl)cc3Cl)c3c2CCCc2cc(Cl)ccc2-3)cc1 | 0.013 nM (antagonist) | 3300 | 43.3 nM (antagonist) | – | – | –
10 | Cc1ccc2c(c1)CCCc1c(C(=O)NN3CCCCC3)nn(-c3ccc(Cl)cc3Cl)c1-2 | 0.0052 nM (antagonist) | 88.5 | 0.46 nM (antagonist) | – | – | –
11 | O=C(NC1CCCCC1)c1nn(-c2ccc(Cl)cc2Cl)c2c1CCCc1cc(Cl)ccc1-2 | 0.3 nM (antagonist) | 2.16 | 0.65 nM (antagonist) | – | – | –
12 | O=C(NN1CCCCC1)c1nn(-c2ccc(Cl)cc2Cl)c2c1CCc1cc(Cl)ccc1-2 | 14.8 nM (antagonist) | 15.3 | 227 nM (antagonist) | – | – | –
13 | O=C(Nc1ccc(Cl)c(Cl)c1)c1nn(-c2ccc(Cl)cc2Cl)c2c1CCCc1cc(Cl)ccc1-2 | 25.8 nM (antagonist) | – | > 500 nM | – | – | –
14 | O=C(NN1CCCCC1)c1nn(-c2ccc(Cl)cc2Cl)c2c1CCCc1c(Cl)cccc1-2 | 9.84 nM (antagonist) | 3.21 | 31.6 nM (antagonist) | – | – | –
15 | Cc1ccc2c(c1)CCCc1c(C(=O)NN3CCCC3)nn(-c3ccc(Cl)cc3Cl)c1-2 | 0.11 nM (antagonist) | 3510 | 386 nM (antagonist) | – | – | –
16 | O=C(NN1CCCCC1)c1nn(-c2ccc(Cl)cc2Cl)c2c1Cc1cc(Cl)ccc1-2 | 2050 nM (antagonist) | 0.000166 | 0.34 nM (antagonist) | – | – | –
17 | O=C(NN1CCCCCC1)c1nn(-c2ccc(Cl)cc2Cl)c2c1CCCc1cc(Cl)ccc1-2 | 0.001 nM (antagonist) | 2000 | 2 nM (antagonist) | inactive | 65% | Active
